The source of these data is ChEMBL document CHEMBL1138799, “4-benzyl- and 4-benzoyl-3-dimethylaminopyridin-2(1H)-ones, a new family of potent anti-HIV agents: optimization and in vitro evaluation against clinically important HIV mutant strains” (J Med Chem, 2004).

Assay [1] relates to Human immunodeficiency virus 1. Briefly: Selectivity index of cytotoxic activity (CC50) to inhibitory activity (IC50) relative to LAI cell line. Type of assay: functional. Put shortly:
(§1)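 MT4 human T-lymphoblastoid cells were grown in RPMI 1640 with 10% fetal calf serum and antibiotics at 37 °C and 5% CO2. A compound concentration series was combined with HIV-1 LAI at 200 CCID50/well and 30 000 cells/well. Mock-infected cultures with the same concentrations were run in parallel to measure cytotoxicity. After 5 days, cell viability was read by MTT colorimetry. EC50 is the concentration giving 50% infection versus the drug-free control.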

Assay [2] has as its system Human immunodeficiency virus 1. Briefly: Inhibitory activity against HIV-1 double mutants strain 227L and 106A. Type of assay: functional, organism-based. Put shortly: (§2)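 Mutant HIV-1 made by recombining mutant PR-RT sequence into a PR-RT-deleted HXB2 proviral clone. Serial compound concentrations plated, then virus (200 CCID50/well) and MT4 cells (30 000 cells/well; RPMI 1640, 10% FCS) added; 5 days at 37 °C, 5% CO2; viability read by MTT. EC50 = concentration giving 50% infection versus drug-free control; mock-infected cultures run in parallel for toxicity.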

Assay [3] relates to Human immunodeficiency virus 1. Briefly: Inhibitory activity against HIV-1 mutant strain 181C. Type of assay: functional, organism-based. Put shortly: as §2
The test system of assay [4] is Human immunodeficiency virus 1. Briefly: Inhibitory activity against HIV-1 double mutants strain 100I and 103N. Type of assay: functional, organism-based. Put shortly: as §2
Assay [5] concerns Human immunodeficiency virus 1. Briefly: Inhibitory activity against HIV-1 double mutants strain 101E and 103N. The format is functional, organism-based. Put shortly: as §2
Assay [6] relates to Human immunodeficiency virus 1. As to the kind of experiment: Inhibitory activity against HIV-1 mutant strain 188L. The format is functional, organism-based. Put shortly:
as §2

Assay [7] relates to Human immunodeficiency virus 1. As to the kind of experiment: Inhibitory activity against HIV-1 mutant strain 227C. The format is functional, organism-based. Put shortly:
as §2

Assay [8] concerns Human immunodeficiency virus 1. As to the kind of experiment: Inhibitory activity against wild type HIV-1 LAI cell line. Type of assay: functional, organism-based. The note with it: Human immunodeficiency virus 1, LAI. Put shortly:
as §1

The subject of assay [9] is Human immunodeficiency virus 1. Briefly: Inhibitory activity against HIV-1 mutant strain 101E. The format is functional, organism-based. In short, it runs like this:
as §2

Assay [10] deals with Human immunodeficiency virus 1. Briefly: Inhibitory activity against HIV-1 mutant strain 190A. The format is functional, organism-based. Put shortly: as §2
Assay [11] relates to Human immunodeficiency virus 1. Briefly: Inhibitory activity against HIV-1 mutant strain 103N. Type of assay: functional, organism-based. Put shortly:
as §2

Assay [12] has as its system Human immunodeficiency virus 1. As to the kind of experiment: Inhibitory activity against HIV-1 mutant strain 106A. The format is functional, organism-based. Put shortly: as §2
Assay [13] has as its system Human immunodeficiency virus 1. As to the kind of experiment: Inhibitory activity against HIV-1 double mutants strain 103N and 181C. The format is functional, organism-based. Put shortly: as §2
Assay [14] has as its system Human immunodeficiency virus 1. Briefly: Inhibitory activity against HIV-1 mutant strain 138K. The format is functional, organism-based. In short, it runs like this: as §2
The test system of assay [15] is Human immunodeficiency virus 1. Briefly: Inhibitory activity against HIV-1 mutant strain 179E. The format is functional, organism-based. In short, it runs like this: as §2
In assay [16] the test system is Human immunodeficiency virus 1. As to the kind of experiment: Inhibitory activity against HIV-1 mutant strain 100I. The format is functional, organism-based. In short, it runs like this:
as §2

The subject of assay [17] is Human immunodeficiency virus 1. As to the kind of experiment: Inhibitory activity against HIV-1 mutant strain 190S. The format is functional, organism-based. Put shortly: as §2

By IC50 is commonly meant the point on the concentration scale where inhibition reaches its midpoint. Molecule `CCc1c(C)[nH]c(=O)c(N(C)C)c1C(=O)c1cc(C)cc(C)c1` had a Selectivity index in assay [1] of 2510. In addition, the IC50 in [2] is 390 nM; in assay [3], 60 nM; in assay [4], 40 nM; in [5], 10 nM; in assay [6] it was 150 nM; in assay [7], 630 nM. Besides, the IC50 in assay [8] turned out to be 4 nM; in [9], 8 nM; in [10], 10 nM; in assay [11], 10 nM; in assay [12] it was 6 nM; in assay [13], 150 nM. In addition, the IC50 in assay [14] stood at 5 nM; in assay [15], 2 nM; in assay [16] it was 6 nM; in assay [17], 4 nM.

The molecule `CCc1c(C)[nH]c(=O)c(N(C)C)c1Cc1cc(C)cc(C)c1` displayed a Selectivity index in assay [1] of 12600. The IC50 in assay [3] worked out at 100 nM; in assay [6], 250 nM; in assay [8] it was 8 nM; in assay [9] it was 10 nM; in [10], 60 nM; in [11], 30 nM. Moreover, the IC50 in assay [12] was 40 nM; in assay [13], 790 nM; in assay [16], 50 nM.

As for `CCc1c(C)nc(O)c(N(C)C)c1C(=O)c1cccc(/C=C/C#N)c1`, the Selectivity index in [1] stood at 10000. Also, the IC50 in [2] came to 1000 nM; in [3] it was 10 nM; in assay [4], 20 nM; in assay [5], 10 nM; in assay [6], 150 nM; in assay [7], 790 nM. Also, the IC50 worked out at 1 nM in [8]; 8 nM in assay [9]; 6 nM in assay [10]; 2 nM in assay [11]; 2 nM in [12]; 40 nM in [13]. The IC50 in [14] came out at 5 nM; in [15], 1 nM; in assay [16], 6 nM; in assay [17], 6 nM.

The molecule `CCc1c(C)nc(O)c(N(C)C)c1Cc1cc(Cl)cc(Cl)c1` came in with a Selectivity index in assay [1] of 3980. Also, the IC50 in assay [2] was 500 nM; in assay [3], 160 nM; in assay [4] it was 310 nM; in assay [5] it was 200 nM; in assay [6], 630 nM; in assay [7] it was 700 nM. Also, the IC50 in assay [8] was 8 nM; in [11] it was 20 nM; in [13], 500 nM; in assay [16] it was 50 nM.

For the molecule `CCc1c(C)nc(O)c(N(C)C)c1C(=O)c1cccc(C#N)c1`, in assay [1], the Selectivity index turned out to be 6310. Further, the IC50 is 50 nM in [2]; 40 nM in [3]; 30 nM in assay [4]; 20 nM in [5]; 390 nM in assay [6]; 220 nM in assay [7]. The IC50 in assay [8] turned out to be 2 nM; in assay [9], 7 nM; in [10] it was 5 nM; in assay [11] it was 6 nM; in [13], 110 nM; in assay [14] it was 4 nM. The IC50 was determined as 4 nM in [15], 10 nM in assay [16] and 2 nM in assay [17].

For `CCOCn1c(Cc2ccccc2)c(C(C)C)c(=O)[nH]c1=O` [EMIVIRINE], the Selectivity index in [1] is 1260. The IC50 in assay [2] was found to be 100000 nM; in assay [3] it was 1990 nM; in assay [4] it was 25100 nM; in [5], 7940 nM; in assay [6], 39800 nM; in assay [7], 79400 nM. Moreover, the IC50 is 8 nM in assay [8]; 120 nM in assay [9]; 1580 nM in [10]; 790 nM in assay [11]; 1990 nM in assay [12]; 100000 nM in [13]. The IC50 in assay [14] was 70 nM; in assay [15], 30 nM; in [16], 40 nM; in assay [17], 7940 nM.

`CCc1c(C)nc(O)c(N(C)C)c1Cc1cccc(/C=C/C#N)c1`: the Selectivity index in assay [1] is 25100. The IC50 in assay [2] amounted to 3160 nM; in [3], 10 nM; in [4], 30 nM; in [5] it was 20 nM; in [6], 150 nM; in [7], 390 nM. The IC50 in assay [8] was determined as 0.4 nM; in [9] it was 6 nM; in assay [10], 8 nM; in [11] it was 2 nM; in assay [12], 2 nM; in [13], 30 nM. Besides, the IC50 in assay [14] is 3 nM; in assay [15], 1 nM; in assay [16], 10 nM; in [17] it was 40 nM.

In the case of `O=C1Nc2ccc(Cl)cc2[C@@](C#CC2CC2)(C(F)(F)F)O1` [EFAVIRENZ], the IC50 in assay [2] amounted to 20 nM; in assay [3], 2 nM; in assay [4], 10000 nM; in [5], 150 nM; in assay [6], 150 nM; in [7], 150 nM. Further, the IC50 came to 6 nM in assay [9]; 10 nM in [10]; 40 nM in [11]; 40 nM in [12]; 40 nM in [13]; 2 nM in assay [14]. The IC50 in [15] came out at 5 nM; in [16], 40 nM; in assay [17], 250 nM.

In assay [1], `CCc1c(C)nc(O)c(N(C)C)c1C(=O)c1cccc(/C(C)=C/C#N)c1` returned a Selectivity index of 63100. For the same molecule, the IC50 in [2] amounted to 1250 nM; in [3], 60 nM; in assay [4], 40 nM; in assay [5], 20 nM; in [6], 390 nM; in assay [7] it was 1250 nM. Further, the IC50 in [8] worked out at 1 nM; in assay [9], 8 nM; in assay [10], 6 nM; in [11], 3 nM; in [12], 3 nM; in assay [13], 200 nM. The IC50 in assay [14] was 4 nM; in [15], 2 nM; in assay [16] it was 10 nM; in [17] it was 10 nM.

As to `CCc1c(C)nc(O)c(N(C)C)c1C(=O)c1cccc(Br)c1`, the Selectivity index in assay [1] is 12600. In addition, the IC50 amounted to 100 nM in [2]; 150 nM in assay [3]; 70 nM in assay [4]; 70 nM in [5]; 790 nM in [6]; 260 nM in assay [7]. Moreover, the IC50 in [8] was determined as 2 nM; in assay [9] it was 10 nM; in assay [10], 7 nM; in [11], 20 nM; in assay [13], 970 nM; in assay [14], 5 nM. Further, the IC50 in [15] came to 5 nM; in assay [16], 20 nM; in assay [17], 3 nM.

As to `Cc1ccnc2c1NC(=O)c1cccnc1N2C1CC1` [NEVIRAPINE], the IC50 in [2] was 20 nM; in assay [3], 10000 nM; in assay [5] it was 500 nM; in [6] it was 100000 nM; in [7], 130 nM; in assay [8] it was 30 nM. In addition, the IC50 in [9] is 310 nM; in [13], 40 nM; in [14], 50 nM; in assay [15] it was 190 nM; in [16] it was 310 nM; in assay [17], 40 nM.

Molecule `CCc1c(C)nc(O)c(N(C)C)c1C(=O)c1cc(Cl)cc(Cl)c1` yielded a Selectivity index in assay [1] of 5010. The IC50 came out at 60 nM in assay [2]; 30 nM in assay [3]; 500 nM in assay [4]; 40 nM in assay [5]; 310 nM in [6]; 630 nM in assay [7]. Also, the IC50 in assay [8] turned out to be 2 nM; in [9], 10 nM; in [10] it was 10 nM; in assay [11], 10 nM; in [13] it was 150 nM; in [14] it was 10 nM. The IC50 in assay [15] was 10 nM; in assay [16] it was 8 nM; in [17], 3 nM.
